Most compounds without a hit are left out; they make up all but 0.73% or so of the library.
TNAP inh hiacc = blocks human TNAP under high phosphate acceptor concentration. P05186. hit rate 0.03% among 200,000. purified TNAP, CDP-star luminescence, 1 M DEA. AID 1135. inhibition, % at 20 µM;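 active = over 50% inhibition of tissue-nonspecific alkaline phosphatase at 20 µM in the single-dose screen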;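 also: plate controls were DMSO wells for no effect and EDTA-quenched wells as full inhibition for full effect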
PKD1 kinase inh = inhibitors of human PKD1 kinase; Q15139; PKD1 kinase fluorescence polarization assay; inhibition, % (test concentration not listed); hit rate 0.056% among 200,000; AID 797; in the data active = inhibition above about 50%
Target sequence (Q15139 whole entry, looked up): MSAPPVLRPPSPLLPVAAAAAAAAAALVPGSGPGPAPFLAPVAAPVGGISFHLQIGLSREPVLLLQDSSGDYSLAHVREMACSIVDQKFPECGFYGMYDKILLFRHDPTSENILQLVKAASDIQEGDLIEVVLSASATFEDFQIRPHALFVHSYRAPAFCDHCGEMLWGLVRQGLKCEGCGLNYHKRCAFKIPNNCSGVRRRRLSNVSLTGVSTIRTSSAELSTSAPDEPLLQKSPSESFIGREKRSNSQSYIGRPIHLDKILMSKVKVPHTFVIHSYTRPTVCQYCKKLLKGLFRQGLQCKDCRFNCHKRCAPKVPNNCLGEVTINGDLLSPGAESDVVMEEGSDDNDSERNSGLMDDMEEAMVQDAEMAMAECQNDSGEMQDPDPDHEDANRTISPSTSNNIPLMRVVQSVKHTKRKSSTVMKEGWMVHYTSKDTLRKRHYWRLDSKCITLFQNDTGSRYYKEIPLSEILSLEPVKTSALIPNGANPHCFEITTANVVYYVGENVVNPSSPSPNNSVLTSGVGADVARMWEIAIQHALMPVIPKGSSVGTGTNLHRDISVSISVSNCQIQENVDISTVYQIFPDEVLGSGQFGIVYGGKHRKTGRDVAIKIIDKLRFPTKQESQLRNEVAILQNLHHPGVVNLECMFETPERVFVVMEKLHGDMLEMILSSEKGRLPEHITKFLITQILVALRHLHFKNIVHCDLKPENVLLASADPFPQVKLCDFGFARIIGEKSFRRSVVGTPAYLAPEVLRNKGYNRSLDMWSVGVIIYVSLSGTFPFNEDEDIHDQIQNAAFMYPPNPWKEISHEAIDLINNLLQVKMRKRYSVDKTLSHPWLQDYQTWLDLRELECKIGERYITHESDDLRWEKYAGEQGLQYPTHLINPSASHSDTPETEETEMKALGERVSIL
Arbovirus anti = blocks arbovirus infection; inhibition, % at 10 µM; AID 1251; hit rate 0.37% among 200,000; arbovirus infection cell-based antiviral screen; in the data active = inhibition above about 30%
TNAP inh noacc = inhibitors of human TNAP without phosphate acceptor; purified TNAP, CDP-star luminescence, 30 min; hit rate 0.26% among 200,000; P05186; inhibition, % at 20 µM; AID 1012;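 active = tissue-nonspecific alkaline phosphatase inhibition above about 50% at 20 µM in the single-dose screen, limit read from the data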;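 also: 0% = DMSO negative control and 100% = EDTA positive control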
TNAP act hiacc = activators of human TNAP at high phosphate acceptor concentration; 200,000 tested, under 10 active; purified TNAP, CDP-star luminescence, 1 M DEA, 30 min; hits give high values; 0 = EDTA background, 1 = DMSO-only activity; P05186; activation factor at 20 µM; AID 1136;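 active = activation factor at least 2 at 20 µM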
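Test system – human TNAP · Doses – 20 µM single point · Incubation – 30 min, room temperature · Signal – luminescent substrate turnover signal · Read-out basis – activation factor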
Active calls of the source: *.

SMILES	TNAP inh hiacc	PKD1 kinase inh	Arbovirus anti	TNAP inh noacc	TNAP act hiacc
N#Cc1c(-c2ccccc2)nc(SCC(=O)Nc2ccccc2F)[nH]c1=O	-4	-9	9	-6	1
Cc1ccc(-n2c(SCC(=O)N(C)C3CCS(=O)(=O)C3)nc3ccccc3c2=O)cc1 (stereo unspecified)	-7	-6	9	-10	1.1
COC(=O)c1ccccc1-n1cccc1C(=O)NP(=O)(N1CCOCC1)N1CCOCC1	0	-1	11	-5	1
CC(C)=CC(=O)Nc1nc2ccc([N+](=O)[O-])cc2s1	10	-4	-10	2	0.9
Cc1ccc(S(=O)(=O)Nc2cccc(Cl)c2)cc1NC(=O)c1cccnc1	-1	6	6	4	1
CCOC(=O)C1C(=O)Nc2nc(C)nn2C1c1ccccc1 (stereo unspecified)	-2	-1	7	-2	1
CN(C)c1ccc(C2NCCS2)cc1 (stereo unspecified)	-6	0	-1	-7	1.1
Cc1ccc(O)c(-c2cc(C(F)(F)C(F)F)[nH]n2)c1	1	-12	34*	-16	1
C(=N\Nc1nc(-c2ccccc2)cs1)/c1ccco1	7	4	36*	-6	0.9
Oc1ccc(C2=Nn3c(nnc3-c3ccco3)SC2)cc1O	40	18	-23	91*	0.6
O=C(O)c1ccccc1N/N=C\c1ccnc2ccccc12	1	6	31*	-7	1
COc1cc(-c2nc3cccc(C)n3c2NCC2CCCO2)ccc1O (stereo unspecified)	-5	1	-7	-9	1
O=C(O)c1cccc(NC(=S)NC(=O)c2ccc(-c3ccc(Cl)cc3)o2)c1	-2	-10	35*	16	1
COc1ccc(NS(=O)(=O)c2cc(NC(=O)/C=C/c3cccs3)ccc2N2CCOCC2)cc1	-2	1	64*	1	1
O=C(O)c1csc(N/N=C/c2ccc(Br)cc2)n1	0	7	46*	-115	1
CCN=c1scc(C)n1/N=C/c1cc(Br)c(O)c(Br)c1	-2	0	31*	2	1
O=C(NNC(=O)c1ccccc1O)c1ccc(Cl)cc1	-1	-12	-30	-56	1
C=CCOc1c(Br)cc(/C=N/n2c(CC)n[nH]c2=S)cc1Br	16	-1	8	59*	0.8
CN(CC(O)Cn1c2ccccc2c2ccccc21)S(C)(=O)=O (stereo unspecified)	-1	-2	2	-2	1
O=C(Nc1sc2c(c1C(=O)O)CCC2)c1ccco1	-6	-5	10	-6	1.1
Cc1ccc(NC(=O)c2c(O)c3ccccc3n(C)c2=O)nc1	-8	-3	33*	-6	1.1
Cc1cc(NC(=O)COC(=O)c2n[nH]c3ccccc23)no1	-4	-4	-5	52*	1
Cc1ccccc1N=C1SCC(=O)N1Cc1ccccc1	1	7	37*	-17	1
CSc1nc(-c2ccc(Cl)cc2)nn1C(=O)c1ccccc1	1	1	-11	43	1
CN1CCN(Cc2cn[nH]c2-c2ccc(F)cc2F)[C@@H](c2ccccc2)C1	-6	6	5	31	1.1
SMILES	TNAP inh hiacc	PKD1 kinase inh	Arbovirus anti	TNAP inh noacc	TNAP act hiacc
CC1=NN(c2nc(-c3ccc(Cl)cc3)cs2)C(=O)C1	1	-4	42*	-8	1
Cc1cc(/C=c2/sc3nc4ccccc4n3c2=O)c(C)n1-c1ccccn1	-1	-8	-9	0	1
Cc1cc(C)n(C(C[N+](=O)[O-])c2ccc(Cl)cc2)n1 (stereo unspecified)	10	-1	6	4	0.9
O=C(/C=C/c1ccc(Cl)cc1)NC(=S)Nc1ccc(NC(=O)c2ccco2)cc1	-4	-2	-31	-1	1
O=C(NC(=S)NCCC1=CCCCC1)c1ccccc1Br	-7	3	37*	-8	1.1
O=C(N/N=C/c1ccccc1C(=O)O)c1cc(-c2ccc3c4c(cccc24)CC3)n[nH]1	-2	-4	-15	74*	1
O=C(COc1ccc([N+](=O)[O-])cc1)Nc1ccc(C(=O)Nc2ccccc2C(=O)O)cc1	3	-9	28	-1	1
O=c1[nH]n2c(=O)c3c([nH]c2c1N=Nc1cccc(Cl)c1)CCC3	4	30	34*	-4	1
O=C(NNC(=S)NC1CCCCC1)c1ccc(Cl)s1	-5	-1	38*	-158	1.1
CCc1n[nH]c2c1C(=O)CC(C)(C)C2	2	4	0	51*	1
Cc1ccc(CNC(=O)COC(=O)Cn2nc(C)c([N+](=O)[O-])c2C)cc1	-5	8	2	-33	1.1
COCCn1c(SCc2nc3scc(-c4ccc(Cl)cc4)c3c(=O)[nH]2)nnc1-c1cccc(C)c1	-2	4	32*	-3	1
O=C(Nc1sc2c(c1C(=O)O)CCCCC2)c1cccs1	2	0	46*	-4	1
COC(=O)c1ccc(CNC(=O)COC(=O)Cc2ccsc2)cc1	-7	-4	4	-11	1.1
O=C(CCCN1C(=O)/C(=C/c2cccs2)SC1=S)Nc1ccc(C(=O)O)cc1	10	-2	22	9	0.9
CCCCNC(=O)c1onc(CSc2ccc(Cl)cc2)c1C(=O)O	-4	5	8	0	1
O=C(Nc1nc(-c2ccc(Cl)cc2Cl)cs1)c1ccc(OCC2CCCO2)cc1 (stereo unspecified)	-7	-4	68*	-9	1.1
Cc1cc2[nH]c3ccccc3c2c(C)n1	6	2	-9	2	0.9
Cc1nc(NCCCn2ccnc2)c2ccccc2n1	-4	-5	-3	-11	1
C/C(=N\Nc1nc2ccccc2[nH]1)c1ccc2c(c1)OCCO2	-2	2	-15	-79	1
O=C(N/N=C/c1ccccc1)c1cc(-c2ccc3c(c2)OCO3)n[nH]1	6	1	-4	66*	0.9
N#Cc1c(-c2ccco2)nc(SCC(=O)Nc2ccc(S(N)(=O)=O)cc2)[nH]c1=O	-6	-7	32*	11	1.1
CSc1nc(-c2ccccc2)nn1S(=O)(=O)c1ccccc1	-3	-6	5	54*	1
COc1ccc(C2=CC(c3ccc(Cl)cc3)n3cnnc3N2)cc1OC (stereo unspecified)	-7	-5	50*	-1	1.1
O=C(CCN1C(=O)/C(=C/c2cccc(Br)c2)SC1=S)NNC(=O)c1cccnc1	-4	-2	0	-206	1
CCOC(=O)c1cc(NC(=O)Nc2cc(C)ccn2)c(C)nc1C	9	-1	12	7	0.9
O=C(Nc1ccccc1C(=O)O)c1ccc(Br)c(S(=O)(=O)NCc2ccccc2)c1	1	-7	31*	2	1
COc1cccc(C2CC(c3ccccc3Cl)Nc3nc(N)nn32)c1 (stereo unspecified)	2	-13	12	3	1
CC1(C)CC(=O)C(C(C2=C(O)CC(C)(C)CC2=O)c2ccc(Br)s2)C(=O)C1 (stereo unspecified)	4	-7	-7	3	1

Screening data: PubChem, several laboratories
